Laboratory results as given in the EternaBench riboswitch data.

Test system: MS2 coat protein
Test: apparent Kd, MS2 coat protein; higher = weaker binding; RNA-MaP array; FMN 200 µM where present
In short: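 On Illumina sequencing-chip clusters, designs were transcribed by stalled E. coli RNA polymerase and titrated with SNAP-549-labelled MS2 coat protein (0.7 or 1.5 nM, doubling to 3 µM), without and then with constant ligand, in 100 mM Tris-HCl pH 7.5, 80 mM KCl, 4 mM MgCl2, BSA, DTT, yeast tRNA and Tween-20. Apparent Kd is the median of filtered per-cluster curve fits to green signal normalised to red-channel RNA signal and control-cluster median Fmax.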

[1] = designed as: ON switch for flavin mononucleotide, no ligand
[2] = ligand present: flavin mononucleotide, designed as: ON switch for flavin mononucleotide
[3] = designed as: OFF switch for flavin mononucleotide, no ligand
[4] = ligand present: flavin mononucleotide, designed as: OFF switch for flavin mononucleotide

Sequence: CGAGACCUCACAGGAUAUGCUGGACUUUGUCCAGCAGAAGGGUGAAAACAUGAGGAUCACCCAUGUAUGGUCUCCAAAUUUAAA
- apparent Kd [1]: 182 nM
- apparent Kd [2]: 13.6 nM

Sequence: CGAUAGGACAGAGGAUAUACACAUGAGGAUCACCCAUGUGAUUUCAGCGCGAAAGCGCCAAACAUGUAGAAGGCUGUCCUAUCG
- apparent Kd [3]: 25.9 nM
- apparent Kd [4]: 10.6 nM

Sequence: CGAUAGGACAGAGGAUAUGCCGAUAGGAUCUACUAUCGAAGAAUCCUCACAUGAGGAUCACCCAUGUAGAAGGCUGUCCUAUCU
- apparent Kd [3]: 7.9 nM
- apparent Kd [4]: 38.1 nM

Sequence: CGAUAGUGUAGUUAUCCGUAGCGAACAUGAGGAUCACCCAUGUAGGAUAUGUUACUAAACUAGUAACAGAAGGGCGUGAGUCUU
- apparent Kd [3]: 30.2 nM
- apparent Kd [4]: 30.6 nM

Sequence: CGAUAUAUGAAGGGCGAACGCGCACAUGAGGAUCACCCAUGUAGAAGGCGAUCCGCAACGCGGAUCGAGGAUAUAUAGUAUACG
- apparent Kd [3]: 32.7 nM
- apparent Kd [4]: 34 nM

Sequence: CGAUAUAUGAAGGGCUAAUGCCCACAUGAGGAUCACCCAUGUAGAAGGCGAUCCGCAACGCGGAUCGAGGAUAUAUAGUAUACA
- apparent Kd [3]: 9.02 nM
- apparent Kd [4]: 9.66 nM

Sequence: CGAUAUUAUGCAGGAUAUCUUUCUUGAAUGAGGAGAGAAGGGCAUAGGGAGACAUAAGCCUUAUUACAUGAGGAUCACCCAUGU
- apparent Kd [3]: 10.9 nM
- apparent Kd [4]: 9.5 nM

Sequence: CGAUAUUAUGUCAGGAUAUACAUUGCGAAAGCAAUGUAGAAGGGACAUGAGGAUCACCCAUGUCCUAACUAUCG
- apparent Kd [3]: 12.5 nM
- apparent Kd [4]: 14.2 nM

Sequence: CGAUCGGAAGGAUAUACACCUCACGUCAAACGGACAACCGGACAUGAGGAUCACCCAUGUAGAAGGUCCAAAAU
- apparent Kd [3]: 72.6 nM
- apparent Kd [4]: 238 nM

Sequence: CGAUGCAGAGGAUAUACAUGAGGAUCACCCAUGUACCUACUCGGGCGUCCUCUUAGAUGUAGAAGGCUGACACU
- apparent Kd [3]: 62.6 nM
- apparent Kd [4]: 72 nM

Sequence: CGAUGGCAUGUAGGAUAUCGAGCUCAAAGAGCUCGAGAAGGACAUGAGGAUCACCCAUGUGCUCACAGACAGUGAGCGCUAUCG
- apparent Kd [3]: 31.2 nM
- apparent Kd [4]: 156 nM

Sequence: CGCAACAUACAGAAGGAGUAAAUUAGAAGUGUACUAGGAUAUGUAAACAUGAGGAUCACCCAUGUCGAAUGUGUUAUAGUUGCG
- apparent Kd [3]: 8.24 nM
- apparent Kd [4]: 8.53 nM

Sequence: CGCAAUAUACAGAAGGAGUUAUUUAGAGGAUUACUAGGAUAUGUUCACAUGAGGAUCACCCAUGUCAUAUUGGGAUUUAUUGCG
- apparent Kd [3]: 10 nM
- apparent Kd [4]: 10.3 nM

Sequence: CGCAAUAUACAGAAGGAGUUAUUUAGAGGUUUACUAGGAUAUGUUCACAUGAGGAUCACCCAUGUCAUAUGGAGUUUUAUUGCG
- apparent Kd [3]: 9.25 nM
- apparent Kd [4]: 8.33 nM

Sequence: CGCACUAUACAUGAGGAUCACCCAUGUUAACUUUAGCUAUUCAGAAGGCAUAAAUAGAGAUUAAAUGAGGAUAUGAUUAGUGCG
- apparent Kd [1]: 88.6 nM
- apparent Kd [2]: 28.3 nM

Sequence: CGCACUGAUAGAGGAUAUGUUUUACAUGAGGAUCACCCAUGUGUACAUGGAUUAAUAUAUAAGUAACAGAAGGCUAUUUGUGCG
- apparent Kd [3]: 18.9 nM
- apparent Kd [4]: 15.1 nM

Sequence: CGCACUGUACAUGAGGAUCACCCAUGUUAAUAUGAGGUAGUCAGAAGGCAUUGUUUGAGAUAUUAUGAGGAUAUGAUUAGUGCG
- apparent Kd [1]: 110 nM
- apparent Kd [2]: 28.9 nM

Sequence: CGCACUUAGCGAGGAUAUGUUAAACAUGAGGAUCACCCAUGUGAUUUAGUAUCAAUAUUAGUGAAACAGAAGGCGCUUAGUGCG
- apparent Kd [3]: 14 nM
- apparent Kd [4]: 13.2 nM

Sequence: CGCACUUAGCGAGGAUAUGUUAAACAUGAGGAUCACCCAUGUGAUUUAGUAUCAAUUUUAGUGAAACAGAAGGCGCUUAGUGCG
- apparent Kd [3]: 17.6 nM
- apparent Kd [4]: 14.9 nM

Sequence: CGCACUUAUAGAGGAUAUGUUGUACAUGAGGAUCACCCAUGUGUUUUUGUAUCAAUAUUAGUGAAACAGAAGGCUAUUUGUGCG
- apparent Kd [3]: 5.76 nM
- apparent Kd [4]: 4.96 nM

Sequence: CGCAGACAUUGGACCUGGUAACAUGAGGAUCACCCAUGUAUCAGAAGGUACUUAUAGAGAUUAAGUAAGGAUAUGAAGUUUGUG
- apparent Kd [1]: 5.34 nM
- apparent Kd [2]: 6.55 nM

Sequence: CGCCAGUGAGGAUAUCCAUCUGGAUCAGACUAGAUCCUGAUGGAGAAGGCACAUGAGGAUCACCCAUGUCGGCG
- apparent Kd [3]: 18.5 nM
- apparent Kd [4]: 19.5 nM

Sequence: CGCGAAAGAUUAUUAUGAAUAAACAUGAGGAUCACCCAUGUAUAGGAUAUGCAGUGGAAUACACUGCAGAAGGAUACAUACGCG
- apparent Kd [3]: 22.2 nM
- apparent Kd [4]: 123 nM

Sequence: CGCUAAGAGAACGAUACGAGAAGACAUGAGGAUCACCCAUGUAGAAGGACAACGGAAUAAACGUUGUAGGAUAUACACUUAGCG
- apparent Kd [3]: 15 nM
- apparent Kd [4]: 20.6 nM

Sequence: CGCUAAGAGAACUAUUCGAGAAGACAUGAGGAUCACCCAUGUAGAAGGACAACGGAAUAAACGUUGUAGGAUAUACACUUAGCG
- apparent Kd [3]: 9.36 nM
- apparent Kd [4]: 8.97 nM

Sequence: CGCUACACCCAGAAGGACAUGAGGAUCACCCAUGUAGGAUAUGGGAGACACAGUCCCGUGUAGAGAAACUACGCUAGUGUAGCG
- apparent Kd [1]: 344 nM
- apparent Kd [2]: 112 nM

Sequence: CGCUACGUUUCGUAGCAGCUAGGUGAGGAUAUUCAAUUUUUCACAUGAGGAUCACCCAUGUAUGUGAAGAAGGCGCCUAGAAAA
- apparent Kd [1]: 11 nM
- apparent Kd [2]: 4.78 nM

Sequence: CGCUACGUUUCGUAGCAGUGUCAUCGAGAAGGCCCUGACAUGAGGAUCACCCAUGUUCCAAAAUGGGAGGAUAUCGAUGAUACA
- apparent Kd [1]: 4.89 nM
- apparent Kd [2]: 4.99 nM

Sequence: CGCUACUACCAGAAGGACAUGAGGAUCACCCAUGUAGGAUAUGGGUUACACGUUCCUGUGUUAAGUUACUACGCUACGUAUGCG
- apparent Kd [1]: 419 nM
- apparent Kd [2]: 20.2 nM

Sequence: CGGAACAUGAGGAUCACCCAUGUAGCUACUUAAAGGUGCUACAGAAGGGACAUUGCGCGUCAUGGUCAGGAUAUGUAGGGCGGA
- apparent Kd [1]: 148 nM
- apparent Kd [2]: 62.4 nM

Sequence: CGGAUGUGAGGAUAUACAUGAGGAUCACCCAUGUGAGCCAGCUAGCUGACUGGCUCAUGUAGAAGGCACGUCUG
- apparent Kd [3]: 50.3 nM
- apparent Kd [4]: 120 nM

Sequence: CGGCAAUGACGAGGAUAUAGACAUGAGGAUCACCCAUGUAACAGUAUUACAGGGCGUCUUCUCAGCUAGAAGGCGUUCUAUGCC
- apparent Kd [3]: 37.3 nM
- apparent Kd [4]: 88.4 nM

Sequence: CGGCGGAAAGGAUAUGCAGUAAUAUCAAAAUGUGGGCCACGACAUGAGGAUCACCCAUGUAGAAGGUUCAGCCA
- apparent Kd [3]: 16 nM
- apparent Kd [4]: 13.6 nM

Sequence: CGGGAGUCAGGAUAUACGAACAUGUCGCCAGAUGUCAUGGUACAUGAGGAUCACCCAUGUAGAAGGGAGGCGGU
- apparent Kd [3]: 50.6 nM
- apparent Kd [4]: 30.5 nM

Sequence: CGGGCUGCCAGAGGAUAAUGGACAUGAGGAUCACCCAUGUGUCAGGAUAUGGGUUUCACAUGGACUCAGAAGGGACCAGCCCAA
- apparent Kd [1]: 101 nM
- apparent Kd [2]: 24.9 nM

Sequence: CGGUACUUAGGAUAUACAUGAGGAUCACCCAUGUAGAGAAGGUGGGUGCCGUCCUGUAGUAGAAGGAAGAAUCG
- apparent Kd [3]: 46.9 nM
- apparent Kd [4]: 55.8 nM

Sequence: CGGUCUUGUAACUAUUUGUUUCACAUGAGGAUCACCCAUGUCAGAAGGAGGUACAUCUAUUAGACCUAGGAUAUGACGUGUAAG
- apparent Kd [3]: 27.5 nM
- apparent Kd [4]: 100 nM

Sequence: CGGUGACGUGUAGGAUAUGGCGCUGGGUUUUGCCCAGAAGGACAUGAGGAUCACCCAUGUGGUAGAGGGCUGGCGGCCGCCCGU
- apparent Kd [3]: 17.1 nM
- apparent Kd [4]: 21.6 nM

Sequence: CGGUGCUGAGGAUAUACAUGAGGAUCACCCAUGUGUGCCAGCUAGCUGACUGGCACUUGUAGAAGGCAGUACUG
- apparent Kd [3]: 12.7 nM
- apparent Kd [4]: 24.2 nM

Sequence: CGGUGUAGAGGAUAUACGUGAAUUUUGUUAUAUGAUAAUUUACAUGAGGAUCACCCAUGUAGAAGGCUAUAGCG
- apparent Kd [3]: 17.9 nM
- apparent Kd [4]: 18.1 nM

Sequence: CGUAACUGCAUAGGAUAUUGAUACAUGAGGAUCACCCAUGUUUUUCGGAUUAGAUAUAUACUAAGCAAGAAGGAUGGAGUUACG
- apparent Kd [1]: 7.83 nM
- apparent Kd [2]: 5.26 nM

Sequence: CGUAGGAUCCAGAAGGCAUGAACAUGAGGAUCACCCAUGUCAAAAGACAUGAGGAUAUGGAUCCUACGAAAAGUGCGAAAGCAC
- apparent Kd [1]: 19 nM
- apparent Kd [2]: 5.55 nM

Sequence: CGUAGUUGGUAAGGAUAUCCUACACUGUUCUGACCCGUGCAAGCUACAUGAGGAUCACCCAUGUGGGAGAAGGUGCGUCAACGC
- apparent Kd [3]: 18.4 nM
- apparent Kd [4]: 19.6 nM

Sequence: CGUAUGUCAGGAUAUGCGUAUGCCAGUCAGGGCGAGUGGCAGCAGAAGGGACAUGAGGAUCACCCAUGUUCGGG
- apparent Kd [3]: 60.8 nM
- apparent Kd [4]: 51.3 nM

Sequence: CGUAUGUCAGGAUAUGCGUAUGCCGCCCAGAACGGGCAGCAGCAGAAGGGACAUGAGGAUCACCCAUGUUCGGG
- apparent Kd [3]: 68.3 nM
- apparent Kd [4]: 73.1 nM

Sequence: CGUGCUUAUGUAGGAUAUGGUUAUCUAUGUCUAGUUACUAGACAUAGAUAACCAGAAGGACAUGAGGAUCACCCAUGUUGCACG
- apparent Kd [3]: 8.28 nM
- apparent Kd [4]: 15.5 nM

Sequence: CGUGUGUGAGGAUAUGACAAUGGUAUCUUCGGAUACCAUUGUCAGAAGGUACAUGAGGAUCACCCAUGUAGAUC
- apparent Kd [3]: 37.7 nM
- apparent Kd [4]: 70.3 nM

Sequence: CGUUAUUCAGGAUAUGGCGUGUUAUACAUGAGGAUCACCCAUGUAGAUCCUGGUUAGGCCUCAGAAGGGAAUGUUC
- apparent Kd [3]: 43.7 nM
- apparent Kd [4]: 37.8 nM

Sequence: CUAAAGCGAGGAUAUACAAUAAAAGGGAAUAAGGGAAAAAAACAUGAGGAUCACCCAUGUAGAAGGCGCCGAAA
- apparent Kd [3]: 32.2 nM
- apparent Kd [4]: 30.6 nM

Sequence: CUAAAUCAUGUAGGAUAUGCAUGGCGAAGCUACGCAGAAGGACAUGAGGAUCACCCAUGUCUGUCCGACAGCGUACUGUCGGAC
- apparent Kd [3]: 19.6 nM
- apparent Kd [4]: 112 nM

Sequence: CUACCUUAUGAGAAGGCGAUCAUGAAACAUGAUCGAGGAUAUCAUGUAAACAUGAGGAUCACCCAUGUAUGGGUAUUAUGGUAC
- apparent Kd [1]: 98.5 nM
- apparent Kd [2]: 27.3 nM

Sequence: CUACCUUAUGAGAAGGCGGUCAUGAAACAUGAUCGAGGAUAUCAUGUAAACAUGAGGAUCACCCAUGUAUGGGUAUUAUGGUAC
- apparent Kd [1]: 170 nM
- apparent Kd [2]: 33 nM

Sequence: CUAGAGGAUUAAGGAUAUGCAGAGAGAUCAUGCGCGUCGCGCACAUGAGGAUCACCCAUGUAAGAGCAGAAGGUAACUAUGAUC
- apparent Kd [3]: 18.3 nM
- apparent Kd [4]: 16.6 nM

Sequence: CUAGAUAUGUAAGGAUAUAUAGUGGAAUACACUAUAGAAGGUAUGUGAGAACAUGAGGAUCACCCAUGUCAUUGGAUAUCUAGA
- apparent Kd [1]: 33.7 nM
- apparent Kd [2]: 37.6 nM

Sequence: CUAGUACAUGAGGAUCACCCAUGUCAGGAUAUUGGAUAUGCCUUGGAAUACAUGUUUACAAGAAGGGACUAUAG
- apparent Kd [3]: 23 nM
- apparent Kd [4]: 21.7 nM
